# Data as given in ChEMBL document CHEMBL5236549, “Discovery of 2-Sulfinyl-Diazabicyclooctane Derivatives, Potential Oral β-Lactamase Inhibitors for Infections Caused by Serine β-Lactamase-Producing Enterobacterales” (J Med Chem, 2021).
# Legend:
# [1] = Inhibition of bacterial beta-lactamase KPC-2 using nitrocefin as substrate incubated for 20 mins; parameters: species or system Bacteria
# Outline: (§1)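 Nitrocefin hydrolysis read by absorbance. Enzyme titrated to give about 0.2 absorbance change over the no-enzyme control. Enzyme added to nitrocefin (final 50 μg/mL) plus inhibitor, no preincubation, read after 20 min at 35 °C. IC50 is 50% reduction of hydrolysis. N = 1.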
# [2] = Inhibition of bacterial beta-lactamase CTX-M-15 using nitrocefin as substrate incubated for 20 mins; parameters: species or system Bacteria
# [3] = Total clearance in rat by LC-MS/MS analysis; type: ADME; details: in vivo
# [4] = Inhibition of bacterial beta-lactamase CMY-2 using nitrocefin as substrate incubated for 20 mins; parameters: species or system Bacteria; outline: as §1
# [5] = Stability of the compound in phosphate buffer at pH 7.0 assessed as parent compound remaining at 40 degreeC measured after 16 hrs; type: physicochemical; details: read-out: Stability
# Outline: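 Compound held in pH 7.0 phosphate buffer at 40 °C for 16 h; amount remaining reported as %.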
# [6] = Stability in rat serum assessed as compound remaining at 5 micromol/L incubated for 30 mins by LC-MS/MS analysis; type: ADME, cell-free; details: dose 5 µmol/L, read-out: Stability
# Outline: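 Pooled rat serum incubated with 5 μmol/L compound for 30 min at 37 °C, in duplicate; aliquot mixed with methanol, centrifuged, supernatant analysed by LC/MS/MS for % remaining.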
# [7] = AUC in monkey at 10 mg/kg,po by LC/MS/MS analysis; type: ADME, organism-based, Macaca mulatta; parameters: dose 10 mg/kg, route po; details: rhesus monkey, in vivo
# Outline: (§2)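 Plasma of the parent acid measured by LC/MS/MS (methanol precipitation, positive ESI, external standard); oral values follow prodrug dosing (rat fed, dog and monkey fasted). AUC from 0 h to last time point by linear trapezoid; F from oral AUC versus iv AUC of the parent. N = 2 (rat, dog), N = 3 (monkey, mouse).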
# [8] = Tmax in monkey at 10 mg/kg,po by LC/MS/MS analysis; type: ADME, organism-based, Macaca mulatta; details: rhesus monkey, in vivo
# [9] = AUC in dog at 10 mg/kg,po by LC/MS/MS analysis; type: ADME, organism-based, Canis lupus familiaris; parameters: dose 10 mg/kg, route po; details: in vivo; outline: as §2
# [10] = Cmax in rat at 5 mg/kg,po by LC/MS/MS analysis; type: ADME, organism-based; parameters: dose 5 mg/kg, route po; details: in vivo; outline: as §2
# [11] = Oral bioavailability in rat at 5 mg/kg by LC/MS/MS analysis; type: ADME, organism-based; details: in vivo; outline: as §2
# [12] = Cmax in monkey at 10 mg/kg,po by LC/MS/MS analysis; type: ADME, organism-based, Macaca mulatta; parameters: dose 10 mg/kg, route po; details: rhesus monkey, in vivo; outline: as §2
# [13] = Oral bioavailability in dog at 10 mg/kg by LC/MS/MS analysis; type: ADME, organism-based, Canis lupus familiaris; details: in vivo; outline: as §2
# [14] = Tmax in rat at 5 mg/kg,po by LC/MS/MS analysis; type: ADME, organism-based; details: in vivo
# [15] = Tmax in dog at 10 mg/kg,po by LC/MS/MS analysis; type: ADME, organism-based, Canis lupus familiaris; details: in vivo
# [16] = Oral bioavailability in monkey at 10 mg/kg by LC/MS/MS analysis; type: ADME, organism-based, Macaca mulatta; details: rhesus monkey, in vivo; outline: as §2
# [17] = Cmax in dog at 10 mg/kg,po by LC/MS/MS analysis; type: ADME, organism-based, Canis lupus familiaris; parameters: dose 10 mg/kg, route po; details: in vivo; outline: as §2
# [18] = AUC in rat at 5 mg/kg,po by LC/MS/MS analysis; type: ADME, organism-based; parameters: dose 5 mg/kg, route po; details: in vivo; outline: as §2
# Klebsiella pneumoniae [19] = assay: Antibacterial activity against Klebsiella pneumoniae ATCC BAA1705 assessed as reduction in bacterial growth by measuring minimum potentiating concentration incubated for 16 to 20 hrs by CLSI based two-fold serial dilution method; details: time 16-20 hrs
# Escherichia coli [20] = assay: Antibacterial activity against Escherichia coli ATCC SR34100 assessed as inhibition of bacterial growth incubated for 16 to 20 hrs by CLSI based two-fold serial dilution method
# Escherichia coli [21] = assay: Antibacterial activity against Escherichia coli ATCC SR34100 assessed as reduction in bacterial growth by measuring minimum […] concentration incubated for 16 to 24 hrs by CLSI based two-fold serial dilution method; type: functional; details: time 16-24 hrs
# Outline: (§3)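 MPC₁ by broth microdilution: twofold serial dilutions of inhibitor in cation-adjusted Mueller Hinton broth containing ceftibuten at 1 μg/mL. Inoculum about 5 × 10⁴ cfu/well final, set from OD625. Incubation at 35 °C for 16−20 h. […] N = 1.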
# Klebsiella pneumoniae [22] = assay: Antibacterial activity against Klebsiella pneumoniae ATCC BAA1705 assessed as inhibition of bacterial growth incubated for 16 to 20 hrs by CLSI based two-fold serial dilution method
# Klebsiella pneumoniae [23] = assay: Antibacterial activity against Klebsiella pneumoniae ATCC SR201218 assessed as inhibition of bacterial growth incubated for 16 to 20 hrs by CLSI based two-fold serial dilution method
# Escherichia coli [24] = assay: Antibacterial activity against Escherichia coli ATCC SR09613 assessed as reduction in bacterial growth by measuring minimum […] concentration incubated for 16 to 24 hrs by CLSI based two-fold serial dilution method; type: functional; details: time 16-24 hrs; outline: as §3
# Escherichia coli [25] = assay: Antibacterial activity against Escherichia coli ATCC SR09613 assessed as inhibition of bacterial growth incubated for 16 to 20 hrs by CLSI based two-fold serial dilution method
# Klebsiella pneumoniae [26] = assay: Antibacterial activity against Klebsiella pneumoniae ATCC SR201218 assessed as reduction in bacterial growth by measuring minimum […] concentration incubated for 16 to 24 hrs by CLSI based two-fold serial dilution method; type: functional; details: time 16-24 hrs; outline: as §3
# [27] = Inhibition of bacterial beta-lactamase OXA-48 using nitrocefin as substrate incubated for 20 mins; parameters: species or system Bacteria; outline: as §1
Structure (SMILES),IC50 [1],IC50 [2],IC50 [4],MPC (Klebsiella pneumoniae [19]),MIC (Escherichia coli [20]),MPC (Escherichia coli [21]),MIC (Klebsiella pneumoniae [22]),MIC (Klebsiella pneumoniae [23]),MPC (Escherichia coli [24]),MIC (Escherichia coli [25]),MPC (Klebsiella pneumoniae [26]),further results
NS(=O)(=O)[C@@H]1CC[C@@H]2CN1C(=O)N2O[C@H](F)C(=O)[O-].[Na+],977 nM,249 nM,1110 nM,,,,,,,,,"clearance [3]: 19.8 mL/min/kg; remaining at 16 h [5]: 91%; remaining at 0.5 h, 5 µM [6]: 78%"
CC(C)OC(=O)[C@@H](F)ON1C(=O)N2C[C@H]1CC[C@H]2[S@@+](C)[O-],,,,,,,,,,,,AUC [7]: 7060 ng·h/mL; Tmax [8]: 1 h; AUC [9]: 18400 ng·h/mL; Cmax [10]: 1700 ng/mL; bioavailability [11]: 67.6%; Cmax [12]: 4380 ng/mL; bioavailability [13]: 48.1%; remaining at 16 h [5]: 56%; Tmax [14]: 30 min; Tmax [15]: 48 min; bioavailability [16]: 25.5%; Cmax [17]: 7390 ng/mL; AUC [18]: 2090 ng·h/mL
Cc1nnc(C[S@@+]([O-])[C@@H]2CC[C@@H]3CN2C(=O)N3O[C@H](F)C(=O)[O-])o1.[Na+],16 nM,24 nM,36 nM,1 µg/mL,> 32 µg/mL,1 µg/mL,> 32 µg/mL,> 32 µg/mL,0.125 µg/mL,> 32 µg/mL,4 µg/mL,
NCC[S@@+]([O-])[C@@H]1CC[C@@H]2CN1C(=O)N2O[C@H](F)C(=O)O.O=C(O)C(F)(F)F,69 nM,159 nM,431 nM,<0.031 µg/mL,> 32 µg/mL,0.125 µg/mL,> 32 µg/mL,> 32 µg/mL,0.5 µg/mL,> 32 µg/mL,4 µg/mL,
NC(=O)C[S@@+]([O-])[C@@H]1CC[C@@H]2CN1C(=O)N2O[C@H](F)C(=O)[O-].[Na+],35 nM,50 nM,57 nM,0.063 µg/mL,32 µg/mL,0.25 µg/mL,32 µg/mL,> 32 µg/mL,0.125 µg/mL,32 µg/mL,4 µg/mL,
NS(=O)(=O)[C@@H]1CC[C@@H]2CN1C(=O)N2OC(F)(F)C(=O)O.[Na+],52 nM,104 nM,1340 nM,,,,,,,,,"clearance [3]: 84.5 mL/min/kg; remaining at 16 h [5]: 55%; remaining at 0.5 h, 5 µM [6]: 39%"
O=C([O-])[C@@H](F)ON1C(=O)N2C[C@H]1CC[C@H]2[S@+]([O-])CF.[Na+],90 nM,6 nM,113 nM,0.5 µg/mL,32 µg/mL,0.25 µg/mL,32 µg/mL,> 32 µg/mL,0.25 µg/mL,32 µg/mL,2 µg/mL,
NC(=O)OCC[S@@+]([O-])[C@@H]1CC[C@@H]2CN1C(=O)N2O[C@H](F)C(=O)[O-].[Na+],27 nM,14 nM,64 nM,1 µg/mL,> 32 µg/mL,1 µg/mL,> 32 µg/mL,> 32 µg/mL,0.125 µg/mL,> 32 µg/mL,4 µg/mL,
O=C([O-])[C@@H](F)ON1C(=O)N2C[C@H]1CC[C@H]2[S@+]([O-])CCO.[Na+],36 nM,16 nM,57 nM,1 µg/mL,> 32 µg/mL,0.5 µg/mL,,> 32 µg/mL,0.125 µg/mL,> 32 µg/mL,2 µg/mL,
Nc1ncc(C[S@@+]([O-])[C@@H]2CC[C@@H]3CN2C(=O)N3O[C@H](F)C(=O)[O-])s1.[Na+],88 nM,10 nM,41 nM,0.25 µg/mL,> 32 µg/mL,1 µg/mL,> 32 µg/mL,> 32 µg/mL,0.5 µg/mL,> 32 µg/mL,4 µg/mL,IC50 [27]: 0.981 µM
C[S@@+]([O-])[C@@H]1CC[C@@H]2CN1C(=O)N2OC(F)(F)C(=O)[O-].[Na+],8 nM,5 nM,26 nM,,,,,,,,,clearance [3]: 289 mL/min/kg; remaining at 16 h [5]: 17%
O=C([O-])[C@@H](F)ON1C(=O)N2C[C@H]1CC[C@H]2[S@+]([O-])Cc1c[nH]cn1.[Na+],78 nM,8 nM,59 nM,1 µg/mL,32 µg/mL,1 µg/mL,32 µg/mL,> 32 µg/mL,0.125 µg/mL,> 32 µg/mL,4 µg/mL,
O=C([O-])[C@@H](F)ON1C(=O)N2C[C@H]1CC[C@H]2[S@+]([O-])CCCO.[Na+],38 nM,10 nM,39 nM,0.5 µg/mL,> 32 µg/mL,1 µg/mL,> 32 µg/mL,> 32 µg/mL,0.063 µg/mL,> 32 µg/mL,2 µg/mL,
N#CC[S@@+]([O-])[C@@H]1CC[C@@H]2CN1C(=O)N2O[C@H](F)C(=O)[O-].[Na+],39 nM,7 nM,96 nM,<0.031 µg/mL,> 32 µg/mL,0.25 µg/mL,> 32 µg/mL,> 32 µg/mL,0.125 µg/mL,32 µg/mL,2 µg/mL,
NC(=O)/C(C[S@@+]([O-])[C@@H]1CC[C@@H]2CN1C(=O)N2O[C@H](F)C(=O)[O-])=N\O.[Na+] (stereo in doubt),132 nM,70 nM,143 nM,2 µg/mL,> 32 µg/mL,2 µg/mL,> 32 µg/mL,> 32 µg/mL,0.25 µg/mL,> 32 µg/mL,32 µg/mL,
O=C([O-])[C@@H](F)ON1C(=O)N2C[C@H]1CC[C@H]2[S@+]([O-])C[C@@H](O)CO.[Na+],56 nM,10 nM,52 nM,0.25 µg/mL,> 32 µg/mL,1 µg/mL,> 32 µg/mL,> 32 µg/mL,0.125 µg/mL,> 32 µg/mL,8 µg/mL,
C[S@+]([O-])[C@@H]1CC[C@@H]2CN1C(=O)N2O[C@H](F)C(=O)[O-].[Na+],443 nM,445 nM,655 nM,0.125 µg/mL,16 µg/mL,0.125 µg/mL,32 µg/mL,> 32 µg/mL,0.5 µg/mL,32 µg/mL,2 µg/mL,IC50 [27]: 32.6 µM
CC(=O)NCC[S@@+]([O-])[C@@H]1CC[C@@H]2CN1C(=O)N2O[C@H](F)C(=O)[O-].[Na+],7 nM,101 nM,101 nM,0.25 µg/mL,> 32 µg/mL,0.5 µg/mL,> 32 µg/mL,,0.063 µg/mL,> 32 µg/mL,8 µg/mL,
